Data set [1] concerns MT4. As to the kind of experiment: Cytotoxicity against human MT4 cells assessed as inhibition of cell growth by measuring ATP by CellTiter-Glo luminescent cell viability assay. The class given is toxicity, cell-based. The method in brief: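 MT4 cells were cultured in parallel with the anti-HIV-1 cultures (NL4-3, MOI 0.001, 4 days, medium with compound refreshed at 48 h). Viability was read as ATP of metabolically active cells by CellTiter-Glo luminescence. Dose-response curves came from three independent experiments.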

Data set [2] concerns Human immunodeficiency virus 1. Put plainly: Anti-HIV activity against Human immunodeficiency virus 1 […] infected in human MT4 cells assessed as inhibition of viral infection measured after 4 days by serial dilution based p24 ELISA analysis. The class given is functional, organism-based. The note with it: Human immunodeficiency virus 1, MT4, 96 h. The method in brief: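 HIV-1 NL4-3 at MOI 0.001 infected MT4 cells with compounds present at various concentrations (4-fold serial dilutions across the inhibitory phase). Fresh compound-containing medium was added 48 h post-infection. Replication was read by p24 ELISA at 4 days post-infection. Dose-response curves came from three independent experiments.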
A general note: ELISA stands for enzyme-linked immunosorbent assay.

The results in this text go back to ChEMBL document CHEMBL5137129, “Anti-HIV Macrocyclic Daphnane Orthoesters with an Unusual Macrocyclic Ring from Edgeworthia chrysantha” (J Nat Prod, 2022).

For the compound `C=C(C)[C@]12C[C@@H](COC(=O)c3ccccc3)[C@@]34OC5(O[C@@H]1[C@@H]3[C@@H]1O[C@]1(CO)[C@@H](O)[C@@]1(O)[C@H]4[C@H]([C@H](C)[C@@H]1OC(=O)c1ccccc1)[C@H](C)CCCCCC[C@H]5O)O2`, the IC50 (commonly the concentration needed to halve the response being measured) in data set [1] is above 32 nM.

For `C=C(C)[C@@]12OC34CCC/C=C\CCCC[C@H](CCC)[C@@H]5[C@@H]6[C@]7(O[C@]5(C)OC7=O)[C@H](O)[C@@]5(CO)O[C@H]5[C@@H]([C@H]1O3)[C@]6(O4)[C@H](COC(=O)c1ccccc1)[C@H]2OC(C)=O`, the EC50 – broadly, the midpoint of the concentration-response curve – in data set [2] is above 32 nM. Also, the IC50 in data set [1] was above 32 nM.

On to `C=C(C)[C@@]12OC34CCC/C=C\CCCC[C@H](CCC)[C@@H]5[C@@H]6[C@]7(O[C@]5(C)OC7=O)[C@H](O)[C@@]5(CO)O[C@H]5[C@@H]([C@H]1O3)[C@]6(O4)[C@H](C)[C@H]2OC(C)=O`, for which the EC50 in data set [2] is above 32 nM. Besides, the IC50 in data set [1] was above 32 nM.

Take `C=C(C)[C@@]12OC34CCC/C=C\CCCC[C@H](CCC)[C@@H]5[C@@H]6[C@]7(O[C@]5(C)OC7=O)[C@H](O)[C@@]5(CO)O[C@H]5[C@@H]([C@H]1O3)[C@]6(O4)[C@H](COC(=O)C(C)C)[C@H]2OC(C)=O`: the EC50 in data set [2] came out at 29.3 nM. Also, the IC50 in data set [1] was above 32 nM.

With `C=C(C)[C@@]12OC34CCC/C=C\CCCC[C@H](CCC)[C@H]5[C@H](C)C(=O)[C@@]6(O)[C@H](O)[C@@]7(CO)O[C@H]7[C@@H]([C@H]1O3)[C@](O4)([C@H](C)[C@H]2OC(C)=O)[C@H]56`, the EC50 in data set [2] amounted to 8.4 nM. In addition, the IC50 in data set [1] was above 32 nM.

Regarding `C=C(C)[C@@]12OC34CCC/C=C\CCCC[C@H](CCC)[C@H]5[C@H](C)C(=O)[C@@]6(O)[C@H](O)[C@@]7(CO)O[C@H]7[C@@H]([C@H]1O3)[C@](O4)([C@H](COC(=O)C(C)C)[C@H]2OC(C)=O)[C@H]56`, in data set [2], the EC50 amounted to 2.9 nM. In data set [1], the IC50 was 21.3 nM.
